In brackets after ≈: the same amount, converted by molar mass.
Experiments:
MCF7 = assay: Cytotoxicity against human MCF7 cells after 24 hrs by MTT assay; type: functional, cell-based; conditions: MCF7, 24 h
Method in brief: (§1)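 Cells were grown in DMEM with 10% FBS and penicillin/streptomycin at 37 °C under 5% CO2. Seeding was 1×10^4 cells/well for A549 and MCF-7, or 1.2×10^4 cells/well for HT-29, followed by 24 h attachment. Compounds came from DMSO stocks diluted in serum-free DMEM, 0.1–1000 µg/mL, DMSO <0.5%, triplicate wells, 24 h. MTT (5 mg/mL stock in PBS) 3–4 h at 37 °C in dark; DMSO-solubilised A570. IC50 from 3 runs, mean ± S.E.M.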

A549 [1] = assay: Cytotoxicity against human A549 cells after 24 hrs by MTT assay; type: functional, cell-based; conditions: A549, 24 h; method in brief: as §1
HT-29 = assay: Cytotoxicity against human HT-29 cells after 24 hrs by MTT assay; type: functional, cell-based; conditions: HT-29, 24 h; method in brief: as §1
A549 [2] = assay: Induction of apoptosis in human A549 cells assessed as necrotic cells at 90 ug/mL after 16 hrs by propidium iodide/Annexin V/7-AAD staining-based flow cytometric analysis (reference value: 0.41%); type: functional
A549 [3] = assay: Induction of apoptosis in human A549 cells assessed as late apoptotic cells at 90 ug/mL after 16 hrs by propidium iodide/Annexin V/7-AAD staining-based flow cytometric analysis (reference value: 0.21%); type: functional
A549 [4] = assay: Induction of apoptosis in human A549 cells assessed as early apoptotic cells at 90 ug/mL after 16 hrs by propidium iodide/Annexin V/7-AAD staining-based flow cytometric analysis (reference value: 0.01%); type: functional
A549 [5] = assay: Induction of apoptosis in human A549 cells assessed as viable cells at 90 ug/mL after 16 hrs by propidium iodide/Annexin V/7-AAD staining-based flow cytometric analysis (reference value: 99.37%); type: functional; conditions: A549, 16 h, read-out: Activity

SMILES | IC50 (MCF7) [µg/mL] | IC50 (A549 [1]) [µg/mL] | IC50 (HT-29) [µg/mL] | Activity (A549 [2]) [%] | Activity (A549 [3]) [%] | Activity (A549 [4]) [%] | viability at 90 µg/mL (A549 [5]) [%]
Cc1ncc([N+](=O)[O-])n1CCn1cnc2ccccc21 | 103 (≈ 380 µM) | 219 (≈ 809 µM) | 148 (≈ 546 µM) | – | – | – | –
Cc1ncc([N+](=O)[O-])n1CCn1ccnc1 | 462 (≈ 2090 µM) | 240 (≈ 1080 µM) | 115 (≈ 518 µM) | – | – | – | –
Cc1ncc([N+](=O)[O-])n1CCCl | 480 (≈ 2530 µM) | 300 (≈ 1580 µM) | 311 (≈ 1640 µM) | – | – | – | –
Cc1ncc([N+](=O)[O-])n1CCOC(=O)c1ccc(Br)cc1 | 271 (≈ 766 µM) | 194 (≈ 548 µM) | 277 (≈ 783 µM) | – | – | – | –
Cc1ncc([N+](=O)[O-])n1CCOC(=O)c1ccccc1Cl | 380 (≈ 1230 µM) | 255 (≈ 823 µM) | 279 (≈ 902 µM) | – | – | – | –
Cc1ccc(C(=O)OCCn2c([N+](=O)[O-])cnc2C)cc1 | 256 (≈ 884 µM) | 184 (≈ 636 µM) | 359 (≈ 1240 µM) | – | – | – | –
Cc1ncc([N+](=O)[O-])n1CCOc1ccc(Cl)c(Cl)c1 | 69.6 (≈ 220 µM) | 77.9 (≈ 246 µM) | 109 (≈ 344 µM) | 26.27 | 61.15 | 5.73 | 6.85
Cc1ncc([N+](=O)[O-])n1CCOc1ccccc1Cl | 378 (≈ 1340 µM) | 574 (≈ 2040 µM) | 552 (≈ 1960 µM) | – | – | – | –
Cc1cc(OCCn2c([N+](=O)[O-])cnc2C)ccc1Cl | 188 (≈ 635 µM) | 150 (≈ 506 µM) | 159 (≈ 537 µM) | – | – | – | –
Cc1ncc([N+](=O)[O-])n1CCOC(=O)c1ccccc1F | 262 (≈ 895 µM) | 170 (≈ 578 µM) | 146 (≈ 497 µM) | – | – | – | –
Cc1ncc([N+](=O)[O-])n1CCOc1ccc(F)cc1 | 85.8 (≈ 324 µM) | 129 (≈ 487 µM) | 102 (≈ 386 µM) | – | – | – | –
Cc1ncc([N+](=O)[O-])n1CCOc1ccc(F)c(Cl)c1 | 110 (≈ 367 µM) | 122 (≈ 407 µM) | 199 (≈ 664 µM) | – | – | – | –
Cc1ncc([N+](=O)[O-])n1CCOc1ccc([N+](=O)[O-])cc1 | 127 (≈ 433 µM) | 110 (≈ 378 µM) | 116 (≈ 396 µM) | – | – | – | –
COc1ccccc1C(=O)OCCn1c([N+](=O)[O-])cnc1C | 447 (≈ 1460 µM) | 289 (≈ 947 µM) | 283 (≈ 926 µM) | – | – | – | –
Cc1ncc([N+](=O)[O-])n1CCOc1ccccc1[N+](=O)[O-] | 583 (≈ 1990 µM) | 573 (≈ 1960 µM) | 581 (≈ 1990 µM) | – | – | – | –
COc1cccc(C(=O)OCCn2c([N+](=O)[O-])cnc2C)c1 | 428 (≈ 1400 µM) | 281 (≈ 921 µM) | 293 (≈ 960 µM) | – | – | – | –
Cc1ncc([N+](=O)[O-])n1CCOC(=O)c1ccco1 | 207 (≈ 779 µM) | 167 (≈ 631 µM) | 287 (≈ 1080 µM) | – | – | – | –
Cc1ncc([N+](=O)[O-])n1CCOc1ccc(C#N)cc1 | 83.2 (≈ 306 µM) | 79.8 (≈ 293 µM) | 76.8 (≈ 282 µM) | 9.96 | 21.24 | 11.72 | 57.1
Cc1ncc([N+](=O)[O-])n1CCOc1cccc([N+](=O)[O-])c1 | 71.7 (≈ 245 µM) | 108 (≈ 371 µM) | 112 (≈ 383 µM) | – | – | – | –
Cc1ncc([N+](=O)[O-])n1CCOc1ccccc1 | 106 (≈ 430 µM) | 107 (≈ 435 µM) | 134 (≈ 543 µM) | – | – | – | –
Cc1ncc([N+](=O)[O-])n1CCn1nnc2ccccc21 | 384 (≈ 1410 µM) | 701 (≈ 2580 µM) | 538 (≈ 1980 µM) | – | – | – | –
Cc1nccn1CCn1c([N+](=O)[O-])cnc1C | 157 (≈ 668 µM) | 195 (≈ 831 µM) | 142 (≈ 604 µM) | – | – | – | –
Cc1ncc([N+](=O)[O-])n1CCOc1ccc2ccccc2c1 | 64.9 (≈ 218 µM) | 96.1 (≈ 323 µM) | 94.8 (≈ 319 µM) | 12.96 | 29.33 | 10.13 | 47.6
Cc1cc(OCCn2c([N+](=O)[O-])cnc2C)ccc1F | 116 (≈ 415 µM) | 226 (≈ 808 µM) | 140 (≈ 503 µM) | – | – | – | –
Cc1ccc(S(=O)(=O)OCCn2c([N+](=O)[O-])cnc2C)cc1 | 160 (≈ 491 µM) | 196 (≈ 603 µM) | 328 (≈ 1010 µM) | – | – | – | –
CN(Cc1cnc2nc(N)nc(N)c2n1)c1ccc(C(=O)N[C@@H](CCC(=O)O)C(=O)O)cc1 [METHOTREXATE] | 31.5 (≈ 69.3 µM) | 39.3 (≈ 86.5 µM) | 47.8 (≈ 105 µM) | – | – | – | –
Cc1ncc([N+](=O)[O-])n1CCOC(=O)c1ccccc1 [METRONIDAZOLE BENZOATE] | 245 (≈ 889 µM) | 281 (≈ 1020 µM) | 288 (≈ 1050 µM) | – | – | – | –
Cc1ncc([N+](=O)[O-])n1CCO [METRONIDAZOLE] | 348 (≈ 2030 µM) | 224 (≈ 1310 µM) | 278 (≈ 1620 µM) | – | – | – | –

Source: ChEMBL document CHEMBL4308910, “Metronidazole aryloxy, carboxy and azole derivatives: Synthesis, anti-tumor activity, QSAR, molecular docking and dynamics studies” (Bioorg Med Chem, 2019)
